Source: ChEMBL document CHEMBL5247599, “New β-arylchalcogeno amines with procognitive properties targeting Carbonic Anhydrases and Monoamine Oxidases” (Eur J Med Chem, 2022)
Activity calls are given as the source filed them. The calls are words filed in the database; no cut-off is given here.

Tests used:
[1] = target: Carbonic anhydrase 6 (Homo sapiens) (UniProt P23280); assay: Binding affinity to human CA6 by phenol red dye based stopped flow CO2 hydration assay; details: filed as activator
Summary of the method: (§1)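 Purified recombinant human CA isoforms. CA-catalysed CO2 hydration was followed by stopped-flow with phenol red at 557 nm, taking initial rates over 10–100 s from at least six traces of the first 5–10% of reaction. Uncatalysed rates were subtracted. Activator stocks were 0.1 mM in deionised water, diluted down to 0.1 nM in assay buffer. K_A came from non-linear least-squares Michaelis–Menten fitting.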

[2] = target: Carbonic anhydrase 12 (Homo sapiens) (UniProt O43570); assay: Binding affinity to human CA12 by phenol red dye based stopped flow CO2 hydration assay; details: filed as activator; summary of the method: as §1
Chain of Carbonic anhydrase 12 (Homo sapiens) (O43570 whole entry): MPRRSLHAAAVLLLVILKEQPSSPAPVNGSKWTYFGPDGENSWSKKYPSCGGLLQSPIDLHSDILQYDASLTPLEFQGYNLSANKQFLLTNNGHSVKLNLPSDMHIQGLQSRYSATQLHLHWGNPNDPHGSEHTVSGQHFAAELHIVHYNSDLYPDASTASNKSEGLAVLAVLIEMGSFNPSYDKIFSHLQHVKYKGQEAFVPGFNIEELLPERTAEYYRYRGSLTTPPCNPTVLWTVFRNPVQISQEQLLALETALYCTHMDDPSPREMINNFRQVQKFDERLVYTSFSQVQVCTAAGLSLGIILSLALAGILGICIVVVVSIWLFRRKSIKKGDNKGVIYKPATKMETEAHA

[3] = target: Carbonic anhydrase 5B, mitochondrial (Homo sapiens) (UniProt Q9Y2D0); assay: Binding affinity to human CA5b by phenol red dye based stopped flow CO2 hydration assay; details: filed as activator; summary of the method: as §1
Chain of Carbonic anhydrase 5B, mitochondrial (Homo sapiens) (Q9Y2D0 whole entry): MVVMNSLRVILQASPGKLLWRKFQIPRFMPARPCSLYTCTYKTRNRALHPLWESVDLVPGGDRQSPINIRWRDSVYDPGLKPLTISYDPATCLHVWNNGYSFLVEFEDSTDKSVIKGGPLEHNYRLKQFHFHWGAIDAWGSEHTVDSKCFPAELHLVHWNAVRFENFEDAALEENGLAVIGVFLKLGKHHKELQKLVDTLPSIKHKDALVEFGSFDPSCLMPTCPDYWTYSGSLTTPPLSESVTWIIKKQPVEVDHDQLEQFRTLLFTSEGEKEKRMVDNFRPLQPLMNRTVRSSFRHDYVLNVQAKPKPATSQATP

[4] = target: Carbonic anhydrase 5A, mitochondrial (Homo sapiens) (UniProt P35218); assay: Binding affinity to human CA5a by phenol red dye based stopped flow CO2 hydration assay; details: filed as activator; summary of the method: as §1
Chain of Carbonic anhydrase 5A, mitochondrial (Homo sapiens) (P35218 whole entry): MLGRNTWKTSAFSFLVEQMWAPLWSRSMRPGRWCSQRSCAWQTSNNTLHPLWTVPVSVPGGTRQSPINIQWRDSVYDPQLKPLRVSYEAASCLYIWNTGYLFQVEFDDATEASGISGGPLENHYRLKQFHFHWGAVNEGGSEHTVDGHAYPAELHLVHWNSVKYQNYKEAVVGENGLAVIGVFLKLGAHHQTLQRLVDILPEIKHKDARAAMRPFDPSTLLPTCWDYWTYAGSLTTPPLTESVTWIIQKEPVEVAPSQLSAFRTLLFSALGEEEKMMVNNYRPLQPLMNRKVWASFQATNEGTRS

[5] = target: Carbonic anhydrase 14 (Homo sapiens) (UniProt Q9ULX7); assay: Binding affinity to human CA14 by phenol red dye based stopped flow CO2 hydration assay; details: filed as activator; summary of the method: as §1
Chain of Carbonic anhydrase 14 (Homo sapiens) (Q9ULX7 whole entry): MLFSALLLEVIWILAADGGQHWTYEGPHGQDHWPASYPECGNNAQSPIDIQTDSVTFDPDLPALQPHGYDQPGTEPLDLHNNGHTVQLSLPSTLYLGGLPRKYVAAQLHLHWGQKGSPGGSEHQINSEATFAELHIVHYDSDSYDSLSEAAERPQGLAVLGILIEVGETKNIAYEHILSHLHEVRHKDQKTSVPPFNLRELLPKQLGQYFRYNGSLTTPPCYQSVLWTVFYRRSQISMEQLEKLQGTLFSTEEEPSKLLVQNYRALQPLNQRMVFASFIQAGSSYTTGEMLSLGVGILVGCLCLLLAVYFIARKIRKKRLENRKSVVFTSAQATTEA

[6] = target: Carbonic anhydrase 4 (Homo sapiens) (UniProt P22748); assay: Binding affinity to human CA4 by phenol red dye based stopped flow CO2 hydration assay; details: filed as activator; summary of the method: as §1
Chain of Carbonic anhydrase 4 (Homo sapiens) (P22748 whole entry): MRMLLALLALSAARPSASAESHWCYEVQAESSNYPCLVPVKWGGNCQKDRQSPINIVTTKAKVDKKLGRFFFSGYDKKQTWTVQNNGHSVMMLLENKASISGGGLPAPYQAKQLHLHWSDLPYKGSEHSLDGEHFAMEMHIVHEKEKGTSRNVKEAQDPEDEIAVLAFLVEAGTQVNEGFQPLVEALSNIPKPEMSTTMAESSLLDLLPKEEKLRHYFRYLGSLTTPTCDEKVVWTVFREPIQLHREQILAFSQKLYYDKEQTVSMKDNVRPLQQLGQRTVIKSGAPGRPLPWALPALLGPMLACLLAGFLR

[7] = target: Carbonic anhydrase 1 (Homo sapiens) (UniProt P00915); assay: Binding affinity to human CA1 by phenol red dye based stopped flow CO2 hydration assay; details: filed as activator; summary of the method: as §1
Chain of Carbonic anhydrase 1 (Homo sapiens) (P00915 2-261 limits assumed): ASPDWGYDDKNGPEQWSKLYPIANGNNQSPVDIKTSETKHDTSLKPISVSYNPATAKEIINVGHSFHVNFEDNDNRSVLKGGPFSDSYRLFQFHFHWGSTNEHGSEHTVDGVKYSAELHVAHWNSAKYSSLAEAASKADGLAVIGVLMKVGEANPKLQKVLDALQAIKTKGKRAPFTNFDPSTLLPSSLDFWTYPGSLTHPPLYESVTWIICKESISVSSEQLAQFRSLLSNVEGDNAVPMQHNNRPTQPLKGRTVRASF

[8] = target: T1, Amine oxidase [flavin-containing] B (Homo sapiens, UniProt P27338)
T1 sequence (P27338 whole entry): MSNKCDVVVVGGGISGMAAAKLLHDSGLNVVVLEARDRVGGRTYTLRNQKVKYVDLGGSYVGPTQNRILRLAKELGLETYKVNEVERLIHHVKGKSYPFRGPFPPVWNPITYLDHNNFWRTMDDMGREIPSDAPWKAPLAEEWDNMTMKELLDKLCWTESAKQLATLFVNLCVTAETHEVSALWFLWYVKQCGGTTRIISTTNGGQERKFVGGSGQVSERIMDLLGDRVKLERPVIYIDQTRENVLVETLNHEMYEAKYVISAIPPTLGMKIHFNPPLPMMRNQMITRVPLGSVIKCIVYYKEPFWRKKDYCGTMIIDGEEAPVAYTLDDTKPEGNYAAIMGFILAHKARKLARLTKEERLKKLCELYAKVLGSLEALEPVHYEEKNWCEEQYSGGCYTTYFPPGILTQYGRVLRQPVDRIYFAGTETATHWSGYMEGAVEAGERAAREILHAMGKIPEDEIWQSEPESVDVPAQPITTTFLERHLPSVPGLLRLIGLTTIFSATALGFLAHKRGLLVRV

[9] = target: Carbonic anhydrase 13 (Homo sapiens) (UniProt Q8N1Q1); assay: Binding affinity to human CA13 by phenol red dye based stopped flow CO2 hydration assay; details: filed as activator; summary of the method: as §1
Chain of Carbonic anhydrase 13 (Homo sapiens) (Q8N1Q1 whole entry, looked up): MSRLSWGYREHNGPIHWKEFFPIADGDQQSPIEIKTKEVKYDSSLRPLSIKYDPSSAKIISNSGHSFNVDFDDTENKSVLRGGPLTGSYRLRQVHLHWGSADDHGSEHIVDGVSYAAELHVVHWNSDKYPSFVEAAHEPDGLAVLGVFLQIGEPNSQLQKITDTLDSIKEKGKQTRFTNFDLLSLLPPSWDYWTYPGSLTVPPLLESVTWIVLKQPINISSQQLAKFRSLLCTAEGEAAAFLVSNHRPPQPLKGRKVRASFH

[10] = target: Carbonic anhydrase 3 (Homo sapiens) (UniProt P07451); assay: Binding affinity to human CA3 by phenol red dye based stopped flow CO2 hydration assay; details: filed as activator; summary of the method: as §1
Chain of Carbonic anhydrase 3 (Homo sapiens) (P07451 whole entry): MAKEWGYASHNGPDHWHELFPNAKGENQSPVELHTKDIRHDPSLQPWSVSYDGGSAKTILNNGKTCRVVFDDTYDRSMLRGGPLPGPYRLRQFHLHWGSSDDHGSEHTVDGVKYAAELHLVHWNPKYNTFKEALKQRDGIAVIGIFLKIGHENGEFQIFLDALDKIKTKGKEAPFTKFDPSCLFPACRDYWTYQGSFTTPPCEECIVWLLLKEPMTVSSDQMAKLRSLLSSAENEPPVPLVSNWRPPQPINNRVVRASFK

[11] = target: Carbonic anhydrase 2 (Homo sapiens) (UniProt P00918); assay: Binding affinity to human CA2 by phenol red dye based stopped flow CO2 hydration assay; summary of the method: as §1
[12] = target: Carbonic anhydrase 7 (Homo sapiens) (UniProt P43166); assay: Binding affinity to human CA7 by phenol red dye based stopped flow CO2 hydration assay; details: filed as activator; summary of the method: as §1
Chain of Carbonic anhydrase 7 (Homo sapiens) (P43166 whole entry): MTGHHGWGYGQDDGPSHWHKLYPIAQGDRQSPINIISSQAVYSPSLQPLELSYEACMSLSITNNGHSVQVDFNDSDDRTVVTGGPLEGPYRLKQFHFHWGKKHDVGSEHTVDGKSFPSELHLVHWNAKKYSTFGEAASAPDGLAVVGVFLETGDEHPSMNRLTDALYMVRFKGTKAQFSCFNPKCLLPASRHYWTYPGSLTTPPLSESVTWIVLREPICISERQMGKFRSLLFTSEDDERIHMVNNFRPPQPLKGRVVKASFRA

[13] = target: Carbonic anhydrase 9 (Homo sapiens) (UniProt Q16790); assay: Binding affinity to human CA9 by phenol red dye based stopped flow CO2 hydration assay; details: filed as activator; summary of the method: as §1
[14] = target: T2, Amine oxidase [flavin-containing] A (Homo sapiens, UniProt P21397); assay: Inhibition of human recombinant MAO-A assessed as inhibition of 4-hydroxyquinoline formation using kynuramine as substrate by fluorescence spectrophotometry analysis
T2 sequence (P21397 whole entry): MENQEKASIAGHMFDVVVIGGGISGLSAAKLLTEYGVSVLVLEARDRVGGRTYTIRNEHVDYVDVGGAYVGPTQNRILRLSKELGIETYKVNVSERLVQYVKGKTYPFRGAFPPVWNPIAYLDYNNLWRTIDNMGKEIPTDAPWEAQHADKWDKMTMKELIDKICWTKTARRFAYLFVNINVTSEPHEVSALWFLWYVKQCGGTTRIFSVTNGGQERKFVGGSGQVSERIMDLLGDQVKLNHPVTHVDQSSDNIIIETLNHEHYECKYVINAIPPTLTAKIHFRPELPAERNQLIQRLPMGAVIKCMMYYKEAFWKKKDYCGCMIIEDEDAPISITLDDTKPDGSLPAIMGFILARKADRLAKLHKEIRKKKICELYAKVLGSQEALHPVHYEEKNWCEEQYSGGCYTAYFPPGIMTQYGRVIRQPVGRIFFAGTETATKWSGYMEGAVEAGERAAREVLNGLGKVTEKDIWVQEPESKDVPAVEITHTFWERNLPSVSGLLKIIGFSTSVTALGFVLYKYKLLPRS
Summary of the method: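 Recombinant human MAO-A with kynuramine as substrate. The 4-hydroxyquinoline product was quantified by fluorescence spectrophotometry, and IC50 values were determined.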

Mus musculus [15] = assay: Pro-cognitive activity in C57Bl6 mouse assessed as attenuation of long-term memory deficit by measuring increase in exploration time for novel juvenile at 25 nmol/uL, icv measured after 48 hrs by novel object recognition test; type: functional, organism-based
Summary of the method: (§2)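 Male adult C57Bl6 mice (8–9 weeks), lateral-ventricle cannula implanted 7 days earlier. Social recognition: 10-min habituation to arena with two empty cups; 24 h later 10-min acquisition with an unfamiliar juvenile (3–4 weeks) under one wire cup. Immediately after, 5 µL i.c.v. infusion at 1 µL/min. Retention at 48 h with familiar and novel juvenile; percentage time exploring each cup (snout-to-cup contact).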

Mus musculus [16] = assay: Pro-cognitive activity in C57Bl6 mouse assessed as attenuation of long-term memory deficit by measuring increase in exploration time for novel juvenile by measuring discrimination index at 50 nmol/uL, icv measured after 48 hrs by novel object recognition test; type: functional
Summary of the method: (§3)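 Social recognition in adult male C57Bl6 mice with intracerebroventricular cannulae. Habituation was 10 min with two empty cups. Twenty-four hours later, a novel 3–4-week-old juvenile was placed under one cup for 10 min of exploration, followed immediately by a 5 µL infusion at 1 µL/min. Retention 48 h later offered familiar versus novel juvenile, scoring snout-to-cup contact. DI = (tN−tF)/(tN+tF).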

Mus musculus [17] = assay: Pro-cognitive activity in C57Bl6 mouse assessed as attenuation of long-term memory deficit by measuring increase in exploration time for novel juvenile by measuring discrimination index at 25 nmol/uL, icv measured after 48 hrs by novel object recognition test; type: functional; summary of the method: as §3
Mus musculus [18] = assay: Pro-cognitive activity in C57Bl6 mouse assessed as attenuation of long-term memory deficit by measuring increase in exploration time for novel object by measuring discrimination index at 50 nmol/uL, icv measured after 24 hrs by novel object recognition test; type: functional
Summary of the method: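 Novel object recognition in adult male C57Bl6 mice. Habituation was 10 min in an empty arena. Twenty-four hours later, mice explored two identical objects for 5 min, then received an immediate 5 µL lateral-ventricle infusion at 1 µL/min. A 5-min retention test with one familiar and one novel object followed 24 h later. Scores were % exploration time and DI = (tN−tF)/(tN+tF).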

Mus musculus [19] = assay: Pro-cognitive activity in C57Bl6 mouse assessed as attenuation of long-term memory deficit by measuring increase in exploration time for novel juvenile at 50 nmol/uL, icv measured after 48 hrs by novel object recognition test; type: functional, organism-based; summary of the method: as §2
Mus musculus [20] = assay: Pro-cognitive activity in C57Bl6 mouse assessed as attenuation of long-term memory deficit by measuring increase in exploration time for novel object by measuring discrimination index at 25 nmol/uL, icv measured after 24 hrs by novel object recognition test
Mus musculus [21] = assay: Pro-cognitive activity in C57Bl6 mouse assessed as attenuation of long-term memory deficit by measuring increase in exploration time for novel object at 50 nmol/uL, icv measured after 24 hrs by novel object recognition test; type: functional, organism-based
Summary of the method: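 Male adult C57Bl6 mice (8–9 weeks), lateral-ventricle cannula implanted one week before. 10-min habituation to empty open-field arena; 24 h later, 5-min acquisition with two identical objects, followed immediately by 5 µL i.c.v. infusion at 1 µL/min. 5-min retention test 24 h after acquisition with one familiar and one novel object; percentage exploration time per object, two-way ANOVA with Bonferroni.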

Chain of Carbonic anhydrase 6 (Homo sapiens) (P23280 whole entry, canonical isoform): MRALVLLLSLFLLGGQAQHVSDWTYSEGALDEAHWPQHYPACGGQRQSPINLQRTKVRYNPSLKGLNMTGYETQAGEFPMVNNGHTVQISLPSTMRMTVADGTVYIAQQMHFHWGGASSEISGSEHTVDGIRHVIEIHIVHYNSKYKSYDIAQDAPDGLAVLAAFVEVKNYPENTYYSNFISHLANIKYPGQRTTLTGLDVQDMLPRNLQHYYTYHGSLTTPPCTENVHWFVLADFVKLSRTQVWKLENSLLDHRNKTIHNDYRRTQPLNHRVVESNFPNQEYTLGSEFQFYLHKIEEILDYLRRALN

SMILES	Ka [1] [µM]	Ka [2] [µM]	Ka [3] [µM]	Ka [4] [µM]	Ka [5] [µM]	Ka [6] [µM]	Ka [7] [µM]	IC50 [8] [µM]	Ka [9] [µM]	Ka [10] [µM]	Ka [11] [µM]	Ka [12] [µM]	Ka [13] [µM]	IC50 [14] [µM]	further results
CC(N)CSc1ccccc1Br (stereo not drawn)	55.9	46.7	12.8	13.3	3.6	2.4	9.5	64.8	90.9	70.8	> 100	23.2	56.6	0.724	
Cc1cccc(C)c1[Se]CC(C)N (stereo not drawn)	31.4	78.2	22.7	20.9	1.1	9.5	6	2.79	83.3	90.8	> 100	21.4	81.2	1.68	
COc1cc([Te]CC(C)N)cc(OC)c1OC (stereo not drawn)	69.2	32.7	29.5	9.4	1.2	4.4	9.5		58.3	60.6	> 100	14.3	85.2		
CC(N)C[Se]c1ccc(F)cc1 (stereo not drawn)	48.5	90.6	20.2	13.1	2.6	6.1	19.6	13.4	46.9	13.1	> 100	13.4	22.8	10.5	
Cc1ccc([Te]CC(C)N)cc1 (stereo not drawn)	23.6	80.4	15.7	4	2.4	5.3	8.2		82.7	73.5	> 100	21.9	74.4	6.66	
N[C@H](Cc1ccccc1)C(=O)O [D-PHENYLALANINE]															Activity (Mus musculus [15]): inactive; Activity_index (Mus musculus [16]): 0.291; Activity_index (Mus musculus [17]): 0.009; Activity_index (Mus musculus [18]): 0.375; Activity (Mus musculus [19]): Active; Activity_index (Mus musculus [20]): 0.075; Activity (Mus musculus [21]): Active
CC(N)C[Te]c1ccccc1 (stereo not drawn)	73.1	52.5	21.7	14.2	3.2	5.9	9.9		49.7	59.7	> 100	41.2	22.2	25.4	
CC(N)CSc1ccc(Br)cc1 (stereo not drawn)	61.6	72.9	22.7	12.4	3.8	7.4	7.7		54.4	5.4	> 100	14.8	63.3	3.89	
Cc1ccc([Se]CC(C)N)cc1 (stereo not drawn)	30.5	89.7	15.7	9.1	8.3	2.2	5.2	36.5	68.6	20.3	> 100	10.4	82.5	2.03	
COc1ccc([Te]CC(C)N)cc1 (stereo not drawn)	37.8	52.8	22.5	3.3	9.5	8.2	4.6	84.2	38.2	77.3	> 100	44.9	47.9	14	
COc1ccc([Se]CC(C)N)cc1 (stereo not drawn)	46.4	68.8	25.8	20.3	8.7	8.7	21.4	36.8	60.4	66.8	> 100	23.3	73.2	1.21	
Cc1ccccc1[Se]CC(C)N (stereo not drawn)	71.6	51.8	23.7	20	4.7	2.7	12.1	16.7	49.3	54.1	> 100	14.2	83.3	5.17	
CC(N)CSc1cccc(Br)c1 (stereo not drawn)	30.9	87.9	11.5	12.9	2.9	2.2	13.5		49.3	91.7	> 100	11.4	77.9	7.82	
CC(N)C[Se]c1ccc(N(C)C)cc1 (stereo not drawn)	76.5	58.5	21.8	14	6.7	9.4	22.1	21.3	44.1	72.6		12.1	70.1	7.15	Ka ([11]; filed as activator): 45.1 µM
